Test results reported in ChEMBL document CHEMBL1145991 (J Med Chem, 2003).

What was measured:
Details in all cases: Aorta
[1] = In vitro maximal vasorelaxation of endothelium-denuded rat aortic rings, expressed as percentage contractile tension.; type: functional
Summary of the method: (§1)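 Thoracic aortic rings were taken from male normotensive Wistar rats (250–350 g) and equilibrated for 60 min. Rings relaxing ≥10% to ACh 10 μM after NE 1 μM precontraction were discarded. Rings were contracted with KCl 20 mM, then 3-fold increasing concentrations were added cumulatively. Efficacy is the maximal relaxation as % of KCl tone, or the response at the 0.1 mM limit concentration. Mean ± standard error of 5–10 experiments.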

[2] = In vitro maximal vasorelaxing effect evoked on endothelium-denuded rat aortic rings in the presence of 1 uM glibenclamide; type: functional
Summary of the method: (§2)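 Glibenclamide 1 μM was added to endothelium-denuded male Wistar rat aortic rings before the 20 mM KCl contraction. Compound was then added cumulatively in 3-fold increasing concentrations, and relaxation was expressed relative to the KCl tone. Student t test against control, P < 0.05. Mean ± standard error, 5–10 experiments.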

Rattus norvegicus [3] = species: Rattus norvegicus; experiment: In vitro maximal vasorelaxing effect evoked on endothelium-denuded rat aortic rings was expressed as percentage contractile tension; The compound was ineffective; type: functional, tissue-based; summary of the method: as §1
Rattus norvegicus [4] = species: Rattus norvegicus; experiment: In vitro vasorelaxing effect evoked on endothelium-denuded rat aortic rings expressed as half reduction of the contractile tone; The compound was ineffective; type: functional, tissue-based
[5] = In vitro vasorelaxing effect evoked on endothelium-denuded rat aortic rings in the presence of 1 uM glibenclamide; type: functional, tissue-based; summary of the method: as §2
[6] = In vitro maximal vasorelaxing effect evoked on endothelium-denuded rat aortic rings was expressed as percentage contractile tension in the presence of 60 mM KCl
[7] = In vitro vasorelaxing effect evoked on endothelium-denuded rat aortic rings expressed as potency significantly different from respective control; type: functional, tissue-based
[8] = In vitro vasorelaxing effect evoked on endothelium-denuded rat aortic rings expressed as percentage efficacy (%) recorded in the presence of 1 uM glibenclamide
[9] = In vitro vasorelaxing effect evoked on endothelium-denuded rat aortic rings in the presence of 1 uM glibenclamide

| IC50 [5] [nM] | Structure (SMILES) | Emax [1] [%] | Emax [2] [%] | Emax [6] [%] | other results |
| --- | --- | --- | --- | --- | --- |
|  | CC1(C)CN(NC(=O)c2cccc(F)c2)c2cc(Br)ccc2S1 | 95 | 58 |  |  |
|  | CC(=O)N1CC(C)(C)Sc2ccc([N+](=O)[O-])cc21 |  |  |  | NE (Rattus norvegicus [3]): Ineffective; NE (Rattus norvegicus [4]): Ineffective |
| 69.2 | CC1(C)CN(C2=CCCC2=O)c2cc(C#N)ccc2S1 | 95 | 100 | 18 |  |
|  | CC1(C)CN(N2CCCCC2=O)c2cc(Br)ccc2S1 | 100 |  |  |  |
|  | CC1(C)Sc2ccc(C(F)(F)F)cc2NC1=O |  |  |  | IC50 [7]: 28200 nM; Emax [8]: 81% |
|  | CC1(C)CN(N2CCCC2=O)c2cc(Br)ccc2S1(=O)=O | 100 |  |  |  |
| 2400 | CC1(C)CN(N2CCCC2=O)c2cc(Br)ccc2S1 | 100 | 99 | 30 |  |
|  | CC1(C)CN(N2CCCC2=O)c2cc([N+](=O)[O-])ccc2S1 | 91 |  |  |  |
|  | CC1(C)Oc2ccc(C#N)cc2[C@@H](N2CCCC2=O)[C@@H]1O [LEVCROMAKALIM] | 100 |  |  |  |
| 302 | CC1(C)CN(NC(=O)c2cccc(F)c2)c2cc([N+](=O)[O-])ccc2S1 | 91 | 93 | 15 |  |
|  | CC(=O)N1CC(C)(C)Sc2ccc(Br)cc21 | 100 |  |  |  |
|  | CC1(C)CN(C2=CCCC2=O)c2cc(Br)ccc2S1 | 99 | 92 | 28 | IC50 [9]: 525 nM |
|  | C=CCN1CC(C)(C)Sc2ccc(C(F)(F)F)cc21 | 97 |  |  |  |
|  | CC1(C)CN(N2CCCC2=O)c2cc(C#N)ccc2S1 | 98 |  |  |  |
| 437 | CC1(C)CN(C2=CCCC2=O)c2cc(C(F)(F)F)ccc2S1 | 99 | 87 | 35 |  |
|  | CC(=O)NN1CC(C)(C)Sc2ccc(Br)cc21 | 100 |  |  |  |
| 417 | CC1(C)CN(C2=CCCC2=O)c2cc([N+](=O)[O-])ccc2S1 | 98 | 90 | 26 |  |
| 93.3 | CC(=O)NN1CC(C)(C)Sc2ccc([N+](=O)[O-])cc21 | 92 | 95 | 24 |  |
|  | CC1(C)CN(N2CCCC2=O)c2cc(Br)ccc2[S+]1[O-] (stereo not drawn) | 96 |  |  |  |
